Measurements as given in PMC3141330 (Biochemistry, 2010).
Values joined by “and” are separate entries in the source; they are usually repeats but may differ in a detail not shown here. Equal values may be shown once. “Also recorded” adds a separate entry of the source. Blank lines part the entries; values can stand above or below the molecule they belong to.

Assays:
[1] = tested on: Hsp90 in BT474 breast cancer cells; test: Quantitative Western blot: Hsp90 in BT474 cells after 17-AAG; assay type: cell-based; conditions: BT474, 0.178 µM 17-AAG, 7 or 14 hours; Hsp90 dimer; same as normal
How it was run: (§1)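 BT474 cells, seeded overnight, were exposed to 0.178 µM test compound (Hsp90 inhibitor) for 7 or 14 h; untreated cells were harvested at 15 h. Cells were counted, then lysed in SDS buffer. Extract from 35,000 cells (Hsp70, Hsp90, HOP) or 70,000 cells (CHIP) was blotted with ECL detection against a linear purified-protein calibration series. Values were converted via cell number and a cell volume of 3.5×10⁻⁶ µl.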

[2] = tested on: Hsp90; conditions: ref [32]; cited from earlier work
[3] = tested on: HOP in BT474 breast cancer cells; test: Quantitative Western blot: HOP in BT474 cells after 17-AAG; assay type: cell-based; conditions: BT474, 0.178 µM 17-AAG, 7 or 14 hours; HOP monomer; same as normal
How it was run: as §1

[4] = tested on: HER2 in BT474 breast cancer cells; test: Western blot: HER2 in BT474 cells after 17-AAG; assay type: cell-based; conditions: BT474, 0.178 µM 17-AAG, 7 or 14 hours; qualitative, GAPDH loading control
[5] = tested on: CHIP in BT474 breast cancer cells; test: Quantitative Western blot: CHIP in BT474 cells after 17-AAG; assay type: cell-based; conditions: BT474, 0.178 µM 17-AAG, 7 or 14 hours; CHIP monomer; constant versus normal
How it was run: as §1

[6] = tested on: HER2/neu; conditions: Hsp90 inhibition in cells; CHIP-dependent; ref [17]; cited from earlier work
[7] = tested on: Hsp70 in BT474 breast cancer cells; test: Quantitative Western blot: Hsp70 in BT474 cells after 17-AAG; assay type: cell-based; conditions: BT474, 0.178 µM 17-AAG, 7 or 14 hours; ~10 µM (monomer) under normal conditions
How it was run: as §1

[8] = target: T1, CHIP (Homo sapiens, UniProt Q9UNE7); test: ITC: C-terminal peptides of Hsp70 or Hsp90; assay type: binding; conditions: dimer and tetramer species of CHIP, data not shown
T1 sequence (Q9UNE7 1-303): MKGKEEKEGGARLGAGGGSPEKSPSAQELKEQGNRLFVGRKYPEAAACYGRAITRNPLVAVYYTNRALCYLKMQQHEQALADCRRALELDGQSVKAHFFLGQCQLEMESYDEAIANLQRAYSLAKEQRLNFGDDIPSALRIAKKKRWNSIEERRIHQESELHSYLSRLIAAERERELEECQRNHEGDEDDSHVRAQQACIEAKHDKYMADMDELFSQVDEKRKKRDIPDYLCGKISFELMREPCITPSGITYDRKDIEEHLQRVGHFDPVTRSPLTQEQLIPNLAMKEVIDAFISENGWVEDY

[9] = tested on: Hsp70 and Hsp90; conditions: ref [18], cited from earlier work
[10] = tested on: Hsp90-dependent client proteins; conditions: CFTRΔF508 and wild-type CFTR; ref [36]; cited from earlier work
[11] = target: T1, CHIP; assay type: biochemical; conditions: discussion summary
How it was run: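 Reactions contained 0.091 µM human UBE1, 20 µM UbcH5c, 20 µM CHIP, 100 µM Hsp70 T13G ±188 µM model client peptide. Buffer: 50 mM Tris pH 7.4, 150 mM KCl, 10 mM NaCl, 3 mM MgCl2, 10 mM ATP, 0.1 mM βME. Preincubated 30°C ~10 min, started with 0.5 mM ubiquitin. Timed aliquots ran on Coomassie SDS-PAGE; ubiquitin per CHIP monomer fitted linearly early (slope = rate); three independent experiments, SD.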

[12] = tested on: CHIP; conditions: 'normal' non-Hsp90 inhibited cells, cycloheximide; ref [17]; cited from earlier work
[13] = tested on: Hsp90; test: Control Ni-NTA pull-down of HOP by His6-Hsp90; assay type: binding; conditions: 20 µM His6-Hsp90, 20 µM HOP without His6-tag, 150 mM KCl, 3 mM MgCl2, Ni-NTA, 4°C
[14] = tested on: Hsp90; test: Competition pull-down: HOP versus GST-CHIP for Hsp90; assay type: binding
How it was run: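 GST-CHIP (10 µM) and His6-Hsp90 (10 µM), or subsets as controls, were mixed with 3–30 µM His6-HOP in 50 mM Tris pH 7.4, 10 mM NaCl, 5 mM βME. Mixtures were held on ice ~10 min, then rotated with glutathione agarose at 4°C for 1 h and washed 4×. Bound protein was eluted in SDS buffer and resolved by Coomassie SDS-PAGE.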

[15] = tested on: Hsp70; conditions: ref [35]; cited from earlier work
[16] = tested on: Hsp90; conditions: human Hsp90; ref [19]; cited from earlier work

Molecule: C=CCNC1=C2C[C@@H](C)C[C@H](OC)[C@H](O)[C@@H](C)/C=C(\C)[C@H](OC(N)=O)[C@@H](OC)/C=C\C=C(/C)C(=O)NC(=CC1=O)C2=O [17-AAG]
Hsp90 level upon 17-AAG treatment [1]: ~ 5 µM
binding to Hsp90 (in words) [2]: binds to the ATP binding pocket and renders the chaperone unable to facilitate client protein folding process
HOP level upon 17-AAG treatment [3]: ~ 3 µM
HER2 levels upon 17-AAG treatment (in words) [4]: decrease in HER2 levels
CHIP concentration upon 17-AAG treatment [5]: ~ 0.1 µM
degradation of HER2/neu (in words) [6]: client proteins such as the oncoprotein HER2/neu undergo rapid CHIP-dependent degradation; also recorded: rapid degradation of the Hsp70/Hsp90 client protein HER2/neu
total Hsp70 cellular concentration upon 17-AAG treatment [7]: 39 µM and ~ 39 µM

Molecule: COC1=C2C[C@@H](C)C[C@H](OC)[C@H](O)[C@@H](C)/C=C(\C)[C@H](OC(N)=O)[C@@H](OC)/C=C\C=C(/C)C(=O)NC(=CC1=O)C2=O [geldanamycin]
degradation of HER2/neu (in words) [6]: rapid degradation of the Hsp70/Hsp90 client protein HER2/neu

Molecule: Carboxyl terminus of Hsc70-interacting protein [CHIP]
binding of both CHIP oligomeric species to Hsp70 (in words) [8]: both oligomeric species of CHIP bind Hsp70 with the same binding affinity and stoichiometry
effect of CHIP over-expression on Hsp70 levels (in words) ([9]; over-expression of CHIP): decrease in Hsp70 levels
effect of CHIP on half-life of Hsp70 and Hsp90 (in words) [9]: greatly decreased the half-life of both Hsp70 and Hsp90, with degradation of Hsp70 being more pronounced
degradation of CFTR on increase in CHIP concentration (in words) [10]: leads to degradation of a cystic fibrosis causing mutant of Hsp70/Hsp90 client protein CFTR, CFTRΔF508; also recorded: also leads to degradation of wild-type CFTR
rate of ubiquitination at substrate concentrations much above KM [11]: ~ 0.1 ubiquitin molecules attached/CHIP monomer/minute

Molecule: HER2: oncoprotein, Hsp70/Hsp90 client protein
half life of HER2 in normal cells [12]: less than 1 hour

binding of HOP to CHIP, control (in words) ([14]; control lanes, glutathione agarose pull-down with GST-CHIP): HOP does not bind to CHIP
Molecule: Hsp70/Hsp90 organizing protein [HOP]
pull-down of HOP by Hsp90 (in words) [13]: the HOP and Hsp90 interaction is stable; also recorded: HOP does not bind non-specifically to the resin but binds to Hsp90
competition with CHIP for binding to Hsp90 (in words) ([14]; 3-30 µM His6-HOP, 10 µM GST-CHIP, 10 µM His6-Hsp90, 50 mM Tris pH 7.4, 10 mM NaCl, 5 mM βME, 4°C 1 hour, glutathione agarose): CHIP does not pull-down HOP through Hsp90, but that HOP and CHIP compete for binding to Hsp90; also recorded: HOP is competing with CHIP for binding to Hsp90

Molecule: Hsp70: heat shock induced monomeric molecular chaperone; recombinant His6-Hsp70
kcat for client peptide stimulated hydrolysis of ATP by Hsp70 [15]: 0.0017 to 0.005 s⁻¹

Molecule: Hsp90: heat shock induced homo-dimeric molecular chaperone; recombinant His6-Hsp90β
kcat of ATP hydrolysis by Hsp90 [16]: ~ 0.09 min^−1
